# CHRM1 agonist: human M1 muscarinic receptor agonism; P11229; CHO-K1 hM1, Fluo-8 calcium fluorescence, agonist mode; 0% DMSO, 100% acetylcholine EC100; AID 588814; activation, % at 3 µM; hit rate 0.33% among 360,000;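 active = activation above the run's mean compound activation plus 3 SD, cut at about 16% in these data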;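 also: peak over basal fluorescence ratio within a 140 s kinetic read after compound addition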
# TAAR1 antag: antagonists of human TAAR1; inhibition, % at 3 µM; CHO RD-HGA16 TAAR1, Fluo-8 calcium fluorescence, antagonist; hit rate 1.5% among 360,000; AID 624466;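 active = inhibition above a per-plate cutoff, the mean inhibition of test compounds on that plate plus 3 SD, cut at about 49% in these data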;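 also: 0% = DMSO plus EC80 beta-PEA response and 100% = DMSO alone without agonist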
#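 System: CHO RD-HGA16 cells bearing hTAAR1. Reagent: EC80 β-phenethylamine stimulus. Schedule: seeding 17-24 h prior, 75-min 37 °C, 30-min RT dye loading. Signal: Fluo-8 intracellular calcium dye fluorescence, real-time kinetic reads. Read-out: % inhibition from peak post-agonist over basal fluorescence ratio. Benchmarks: vehicle wells and EC80 agonist wells. Replicates: n of 1.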
# CHRM1 PAM: potentiates human M1 receptor response to acetylcholine | P11229 | CHO-K1 hM1, Fluo-8 calcium fluorescence, ACh EC20; 0% = ACh EC20, 100% = maximal ACh | activation, % at 3 µM | hit rate 0.088% among 360,000; in the data active = activation above about 19%, passing the limit was not always enough
# CHRM1 antagonist: human CHRM1 antagonism; inhibition, % at 3 µM; CHO-K1 hM1, Fluo-8 calcium fluorescence, ACh EC80 antagonist; P11229; hit rate 1.3% among 360,000;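 active = percent inhibition above its own plate's cutoff, namely the mean of that plate's compound wells plus 3 SD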;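 also: peak over basal fluorescence ratio during 140 s after agonist addition; 0% = ACh EC80 plus DMSO and 100% = DMSO alone without agonist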
# TAAR1 ag: agonists of human TAAR1; hit rate 0.99% among 360,000; activation, % at 3 µM; Q96RJ0; CHO RD-HGA16 TAAR1, Fluo-8 calcium fluorescence; vehicle wells 0%, saturating PEA agonist 100%;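 active = activation above the mean activation of all test compounds in the run plus 3 SD, cut at about 38% in these data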
#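 Signal – calcium-sensitive Fluo-8 signal, excitation 470-495, emission 515-575 nm · System – RD-HGA16 (CHO) cells co-expressing Gα16 and hTAAR1 · Incubation – 17-24 h seeding, 75 min 37 °C dye, 30 min RT · Compound dosing – 3 µM single concentration · Repeats – no replicates (n 1)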
# HTR2A ag: activates the mouse 5-HT2A serotonin receptor | hit rate 0.66% among 360,000 | CHO-K1 mHTR2A beta-arrestin complementation, luminescence; percent of 30 µM serotonin response | P35363 | activation, % at 7.6 µM | AID 624169;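 active = activation above a run cutoff, the mean activation of all tested compounds plus 3 SD, cut at about 14% in these data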;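 also: 0% = plate median of compound wells and 100% = 30 µM serotonin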
# Target sequence (P35363 whole entry, looked up): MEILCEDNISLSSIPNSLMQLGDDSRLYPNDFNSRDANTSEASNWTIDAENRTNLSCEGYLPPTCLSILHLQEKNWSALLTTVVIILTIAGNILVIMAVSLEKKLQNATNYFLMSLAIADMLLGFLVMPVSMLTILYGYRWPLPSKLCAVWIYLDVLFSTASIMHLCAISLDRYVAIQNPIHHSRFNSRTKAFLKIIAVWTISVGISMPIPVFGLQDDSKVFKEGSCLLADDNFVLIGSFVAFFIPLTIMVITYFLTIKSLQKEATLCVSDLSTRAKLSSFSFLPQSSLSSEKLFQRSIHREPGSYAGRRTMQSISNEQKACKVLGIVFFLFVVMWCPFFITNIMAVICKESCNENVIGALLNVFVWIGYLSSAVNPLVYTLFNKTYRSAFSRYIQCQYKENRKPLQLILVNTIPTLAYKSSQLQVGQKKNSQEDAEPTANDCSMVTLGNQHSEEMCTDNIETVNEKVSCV
# TAAR1 ag conf: confirmation of human TAAR1 agonists; activation, % at 3 µM; shares compounds with TAAR1 ag; hit rate 82% among 2,400; CHO RD-HGA16 TAAR1, Fluo-8 calcium fluorescence; scaled: DMSO 0%, maximal phenethylamine 100%;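 active = activation above a cutoff set at the run's mean compound activation plus 3 SD, cut at about 39% in these data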
# Ga16 ag counter: nonselective agonism, TAAR1 counter-screen. shares compounds with TAAR1 ag. CHO-Ga16 parental, Fluo-8 calcium fluorescence; normalized to maximal ATP response, DMSO zero. activation, % at 3 µM. hit rate 50% among 2,400;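 active = activation above the run cutoff, the mean activation over all tested wells plus 3 SD, cut at about 12% in these data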;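 also: 0% = DMSO wells and 100% = maximal ATP response on the peak over basal ratio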
# TAAR1 desens: TAAR1 response desensitization, agonist counter-screen; inhibition, % at 3 µM; shares compounds with TAAR1 ag; CHO RD-HGA16 hTAAR1, Fluo-8 calcium, beta-PEA response inhibition; hit rate 46% among 2,400; AID 651951;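 active = inhibition above the run cutoff, the mean inhibition of all test compounds plus 3 SD, cut at about 49% in these data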;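 also: beta-PEA stimulus applied at its EC80; loss of beta-PEA calcium signal after compound pretreatment read as receptor desensitization; 0% = DMSO with beta-PEA at EC80 and 100% = DMSO alone without agonist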
# Ga16 nonsel ant: nonselective Ga16 antagonism, counter-screen; shares compounds with TAAR1 ag; CHO-Ga16 ATP-induced calcium, Fluo-8 fluorescence; inhibition, % at 3 µM; hit rate 39% among 2,400;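 active = inhibition above the plate's mean compound inhibition plus 3 SD, computed per plate, cut at about 22% in these data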;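 also: 0% = EC80 ATP with DMSO and 100% = DMSO wells without ATP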
# Numbers without * were called inactive; / = not tested or not shown. This is a sample that favours compounds with a hit; in the whole collection about 3.9% have one here.
SMILES,CHRM1 agonist,TAAR1 antag,CHRM1 PAM,CHRM1 antagonist,TAAR1 ag,HTR2A ag,TAAR1 ag conf,Ga16 ag counter,TAAR1 desens,Ga16 nonsel ant
O=C(NNS(=O)(=O)c1ccc(C(F)(F)F)cc1)c1cnn(-c2ccccc2)c1C(F)(F)F,-2,1,-3,6,14,-2,/,/,/,/
COc1ccc2c(c1)sc(=N)n2C,-7,-10,2,-3,1,0,/,/,/,/
O=C(O)c1cccc(Nc2nc(-c3ccc([N+](=O)[O-])cc3)nc3ccccc23)c1,-2,4,2,-9,3,4,/,/,/,/
NC(=O)c1nsc(C(=O)N(c2ccc3c(c2)OCCO3)C(C(=O)NCC2CCCO2)c2ccc(F)cc2)c1N (configuration not stated),-4,11,-3,5,-1,0,/,/,/,/
OC(c1ccc(F)cc1)c1ncc(-c2ccc(Oc3ccccc3)cc2)[nH]1 (configuration not stated),-3,23,-4,0,0,-6,/,/,/,/
CC1(C)CC1C(=O)Nc1ccc([N+](=O)[O-])cc1Br (configuration not stated),-7,9,13,-8,0,5,/,/,/,/
CCCC[C@H](CN(N=O)[C@@H](Cc1ccccc1)CN(C)N=O)N(CCc1ccccc1)N=O,-6,24,4,-1,57*,1,64*,0,23,14
O=S(=O)(Cc1ccccc1)NCCc1cccc(Cl)c1,-5,-6,-6,9,44*,0,77*,1,36,1
COc1cccc(Nc2nc(C(N)C3CCCCC3)cs2)n1 (configuration not stated),5,15,3,-5,53*,-1,47*,18*,28,23*
CC(=O)O[C@@H]1C[C@@]2(C)[C@@H](CC[C@H]2[C@@H](C)/C=C\CC(C)C)C2=C[C@@H](O)[C@@]3(O)C[C@@H](O)[C@H](O)C[C@]3(CO)[C@]21O,10,97*,-2,-2,116*,1,29,16*,22,28*
CC(C)Cn1c(N)c(C(=O)COC(=O)c2cc3ccccc3cc2O)c(=O)n(C)c1=O,-1,25,8,-5,4,-4,/,/,/,/
O=C(CC1C(=O)NCCN1CCCc1ccccc1)NCCc1ccccc1F (configuration not stated),-2,44,2,-1,75*,1,93*,1,72*,0
Cc1nc2ccccc2n1CC(=O)c1ccccc1,0,-1,4,-2,2,-3,/,/,/,/
CCCCCc1ccc(OCCCC[n+]2cccc(C)c2)c(CCCCC)c1,-1,-2,-31,25,60*,-5,76*,53*,52*,39*
CC(C)Oc1ccc(C(CCNCc2ccc(O)cc2)c2ccccc2)cc1 (configuration not stated),-4,36,-10,11,70*,-13,57*,29*,40,35*
O=C(/C=C/c1cccs1)NC(=S)NNC(=O)c1ccccc1O,6,17,-9,1,88*,3,23,74*,15,36*
CC(=O)CCC(=O)N1CCC(n2nccc2NC(=O)c2ccccc2C)CC1,3,-19,14,5,4,6,/,/,/,/
COc1ccc(C(=O)CSC(=S)N2CCCCC2)cc1,-9,/,-2,4,/,-2,/,/,/,/
COc1ccccc1C(CC(=O)c1ccccc1)CC(=O)c1ccccc1,-4,38,2,-3,3,-6,/,/,/,/
Cc1nn(C)c(Cl)c1/C=N/OC(=O)c1ccc(F)cc1,-5,11,8,-4,88*,-1,3,2,3,10
Cc1ccc(Cn2c(CN(C)Cc3ccccc3)nc3c2c(=O)n(C)c(=O)n3C)cc1,16*,0,1,7,70*,11,40*,26*,19,20
O=C(Nc1ccc2c(c1)C(=O)N(c1ccccc1)C2=O)c1cccs1,-3,40,7,-8,57*,-3,46*,25*,35,17
CCOC(=O)c1c(C)nc2sc(C(=O)Nc3ccc(OC)cc3)c(N)c2c1-c1ccc(OC)cc1,-2,19,-4,13,14,-2,/,/,/,/
Cc1ccccc1S(=O)(=O)N1CCCc2nc(C)c(C)cc21,/,-28,/,/,0,/,/,/,/,/
COc1cccc(CN(C)Cc2cc(=O)oc3c(C)c(C)ccc23)c1,1,13,-4,-11,2,8,/,/,/,/
SMILES,CHRM1 agonist,TAAR1 antag,CHRM1 PAM,CHRM1 antagonist,TAAR1 ag,HTR2A ag,TAAR1 ag conf,Ga16 ag counter,TAAR1 desens,Ga16 nonsel ant
CCc1c(-c2ccccc2Br)ncn1CCc1ccccc1OC,/,53*,/,/,44*,/,70*,11,59*,28*
Cn1c(=O)c2[nH]c(CCCCc3nc4ccccc4[nH]3)nc2n(C)c1=O,-6,-11,6,-13,6,-2,/,/,/,/
CCCc1c(-c2ccc(Cl)cc2)ncn1CCc1ccccc1OC,/,52*,/,/,56*,-7,82*,15*,83*,26*
COc1ccc(-c2nnc3n(CCc4ccccc4)c(=O)c4ccccc4n23)c(OC)c1,-2,-2,-2,2,9,2,/,/,/,/
O=C(COC(=O)c1cc(=O)[nH]c2ccccc12)Nc1ccccc1F,5,25,-3,-2,4,5,/,/,/,/
O=C(Nc1nnc(-c2ccccc2Cl)o1)c1nc2ccccc2s1,74*,74*,-6,1,134*,1,113*,81*,64*,36*
COc1cc(CN2CCc3ccccc3C2)cc([N+](=O)[O-])c1O,-2,59*,15,-15,98*,-2,98*,1,77*,-6
COC(=O)N1C[C@H](OC(=O)c2ccc(-c3ccccc3)cc2)[C@H]2C[C@@H]1c1ccccc1O2,/,-16,/,/,0,/,/,/,/,/
O=C(N[C@@H](Cc1cccnc1)C(=O)N1CCC[C@H]1C(=O)NCCc1ccccc1Cl)c1ccccc1,/,77*,/,/,55*,/,92*,7,90*,2
COc1ccccc1/C=C/C(=O)OCC(=O)NC1CCCCCCC1,-6,3,0,2,-1,-5,/,/,/,/
CC1CN(C)C(C)c2c1oc1ccc(N)cc21 (configuration not stated),-7,-2,6,-2,1,2,/,/,/,/
N#CC1=C(N)NC(SCc2ccc(Br)cc2)=C(C#N)C12CCCCC2,0,27,-4,13,22,-5,/,/,/,/
Cc1csc(Nc2ccc(C(=O)O)cc2)n1,-1,-4,16,-14,-3,-4,/,/,/,/
C/C(=N\NC(=O)c1nnn(-c2nonc2N)c1-c1ccccc1)c1ccco1,5,-19,6,-8,106*,-3,120*,87*,27,1

# Assay outcomes from PubChem.
